What was measured:
Cytochrome P450 2D6 [1] = target: T1, Cytochrome P450 2D6 (Homo sapiens, UniProt P10635); test: Inhibition of CYP2D6 in human liver microsomes measured after concurrent incubation; format: ADME
Outline: (§1)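 Human liver microsomes; CYP inhibition measured with compound added concurrently or after pre-incubation; concentration inhibiting 50% of enzyme activity determined.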

Cynomolgus monkey [2] = test: Drug metabolism in cynomolgus monkey assessed as sulfate conjugate formation administered as single oral dose; format: ADME, organism-based, Macaca fascicularis; conditions: in vivo
Outline: (§2)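 Radiolabeled [3H] compound given as single oral dose to monkey; bile and urine excretion and metabolites profiled, including parent fraction in bile and glutathione or sulfate conjugates.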

Cytochrome P450 2C19 [3] = target: T2, Cytochrome P450 2C19 (Homo sapiens, UniProt P33261); test: Inhibition of […] in human liver microsomes measured after concurrent incubation; format: ADME
Cytochrome P450 1A2 [4] = target: T3, Cytochrome P450 1A2 (Homo sapiens, UniProt P05177); test: Inhibition of CYP1A2 in human liver microsomes measured after concurrent incubation; format: ADME; outline: as §1
T3 sequence (P05177 whole entry): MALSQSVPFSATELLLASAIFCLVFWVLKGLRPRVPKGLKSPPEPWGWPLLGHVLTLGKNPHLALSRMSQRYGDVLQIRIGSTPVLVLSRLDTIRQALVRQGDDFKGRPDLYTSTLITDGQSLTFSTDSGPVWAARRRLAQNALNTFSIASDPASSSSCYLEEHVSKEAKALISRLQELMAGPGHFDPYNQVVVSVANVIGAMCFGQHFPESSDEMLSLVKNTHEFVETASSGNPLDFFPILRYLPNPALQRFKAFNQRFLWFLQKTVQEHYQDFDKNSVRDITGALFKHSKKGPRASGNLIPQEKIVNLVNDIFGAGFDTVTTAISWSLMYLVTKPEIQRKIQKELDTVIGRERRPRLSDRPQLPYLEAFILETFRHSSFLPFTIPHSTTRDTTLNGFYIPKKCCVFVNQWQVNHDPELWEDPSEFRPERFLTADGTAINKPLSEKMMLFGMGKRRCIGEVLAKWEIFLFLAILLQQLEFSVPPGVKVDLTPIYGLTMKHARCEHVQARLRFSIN

Cynomolgus monkey [5] = test: Drug metabolism in cynomolgus monkey assessed as glutathione conjugate formation administered as single oral dose; format: ADME, organism-based, Macaca fascicularis; conditions: in vivo; outline: as §2
[6] = AUC in fed cynomolgus monkey at 10 mg/kg, po; format: ADME, organism-based, Macaca fascicularis; design: dose 10 mg/kg, route oral; conditions: plasma
Outline: (§3)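 Given orally as crystalline sodium salt to fed male Sprague Dawley rats (30–500 mg/kg) or fed male Cynomolgus monkeys (10–100 mg/kg) to assess dose exposure; plasma AUC and Cmax determined.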

Cytochrome P450 2C8 [7] = target: T4, Cytochrome P450 2C8 (Homo sapiens, UniProt P10632); test: Inhibition of CYP2C8 in human liver microsomes measured after concurrent incubation; format: ADME; outline: as §1
T4 sequence (P10632 whole entry): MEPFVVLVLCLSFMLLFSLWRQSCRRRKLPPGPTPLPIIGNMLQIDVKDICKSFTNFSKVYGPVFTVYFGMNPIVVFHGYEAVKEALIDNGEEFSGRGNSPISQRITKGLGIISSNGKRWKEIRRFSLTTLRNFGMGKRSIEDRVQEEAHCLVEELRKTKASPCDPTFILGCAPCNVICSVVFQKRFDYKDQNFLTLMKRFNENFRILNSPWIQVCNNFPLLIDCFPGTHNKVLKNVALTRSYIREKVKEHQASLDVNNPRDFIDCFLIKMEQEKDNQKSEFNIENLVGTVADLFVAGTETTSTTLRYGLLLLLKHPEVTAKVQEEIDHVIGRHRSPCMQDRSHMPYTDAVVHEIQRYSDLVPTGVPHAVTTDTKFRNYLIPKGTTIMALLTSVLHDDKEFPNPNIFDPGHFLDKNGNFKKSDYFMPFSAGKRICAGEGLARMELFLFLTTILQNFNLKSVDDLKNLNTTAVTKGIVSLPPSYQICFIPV

Hepatitis C virus = test: Antiviral activity against HCV Con1 in eplicon cells after 3 days by RT-PCR analysis; format: functional, organism-based, Hepacivirus hominis; conditions: isolate Con1, 72 h
Outline: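 HCV 1b-Con1 replicon cells seeded at 5000 cells/well one day before treatment; inhibitor in DMSO added as 10 serial twofold dilutions in duplicate (final 0.5% DMSO, 5% FBS). Harvested 3 days post dosing; replicon RNA quantified by real-time RT-PCR (Taqman), GAPDH RNA as endogenous control; EC50 calculated.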

[8] = AUC in fed Sprague-Dawley rat at 30 mg/kg, po; format: ADME, organism-based; design: dose 30 mg/kg, route oral; conditions: plasma; outline: as §3
Salmonella typhimurium [9] = test: Induction of mutagenicity in Salmonella Typhimurium TA 102 by mini-Ames assay; format: toxicity, organism-based; conditions: salmonella enterica subsp. enterica serovar typhimurium
Outline: (§4)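 Mini-Ames mutagenicity test against Salmonella strains TA 97a, TA 100 and TA 102.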

[10] = Cmax in fed Sprague-Dawley rat at 30 mg/kg, po; format: ADME, organism-based; design: dose 30 mg/kg, route oral; conditions: in vivo; outline: as §3
[11] = Drug excretion in cynomolgus monkey bile assessed as parent compound administered as single oral dose; format: ADME, Macaca fascicularis; conditions: read-out: Drug excretion; outline: as §2
[12] = Cmax in fed Sprague-Dawley rat at 250 mg/kg, po; format: ADME, organism-based; design: dose 250 mg/kg, route oral; conditions: in vivo; outline: as §3
Rattus norvegicus [13] = test: Toxicity in rat assessed as soft and mucoid stool at 1000 to 2000 mg/kg measured up to 1 day; format: organism-based; design: dose 1000-2000 mg/kg; conditions: in vivo, 24 h
Outline: (§5)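 Single-dose rat toxicity study with dose groups of 250, 500, 1000 and 2000 mg/kg. Animals were monitored for clinical signs of toxicity, including stool appearance, and for mortality.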

Cytochrome P450 3A4 [14] = target: T5, Cytochrome P450 3A4 (Homo sapiens, UniProt P08684); test: Inhibition of CYP3A4 in human liver microsomes measured after compound pre-incubation; format: ADME; outline: as §1
[15] = AUC in fed Sprague-Dawley rat at 500 mg/kg, po; format: ADME, organism-based; design: dose 500 mg/kg, route oral; conditions: plasma; outline: as §3
Salmonella typhimurium [16] = test: Induction of mutagenicity in Salmonella Typhimurium TA 97a by mini-Ames assay; format: toxicity, organism-based; conditions: salmonella enterica subsp. enterica serovar typhimurium; outline: as §4
[17] = AUC in fed cynomolgus monkey at 30 mg/kg, po; format: ADME, organism-based, Macaca fascicularis; design: dose 30 mg/kg, route oral; conditions: plasma; outline: as §3
[18] = AUC in fed Sprague-Dawley rat at 100 mg/kg, po; format: ADME, organism-based; design: dose 100 mg/kg, route oral; conditions: plasma; outline: as §3
Cytochrome P450 2D4 [19] = target: T6, Cytochrome P450 2D4 (Rattus norvegicus, UniProt Q64680); test: Inhibition of rat CYP2D4 measured after compound pre-incubation; format: ADME
T6 sequence (Q64680 whole entry): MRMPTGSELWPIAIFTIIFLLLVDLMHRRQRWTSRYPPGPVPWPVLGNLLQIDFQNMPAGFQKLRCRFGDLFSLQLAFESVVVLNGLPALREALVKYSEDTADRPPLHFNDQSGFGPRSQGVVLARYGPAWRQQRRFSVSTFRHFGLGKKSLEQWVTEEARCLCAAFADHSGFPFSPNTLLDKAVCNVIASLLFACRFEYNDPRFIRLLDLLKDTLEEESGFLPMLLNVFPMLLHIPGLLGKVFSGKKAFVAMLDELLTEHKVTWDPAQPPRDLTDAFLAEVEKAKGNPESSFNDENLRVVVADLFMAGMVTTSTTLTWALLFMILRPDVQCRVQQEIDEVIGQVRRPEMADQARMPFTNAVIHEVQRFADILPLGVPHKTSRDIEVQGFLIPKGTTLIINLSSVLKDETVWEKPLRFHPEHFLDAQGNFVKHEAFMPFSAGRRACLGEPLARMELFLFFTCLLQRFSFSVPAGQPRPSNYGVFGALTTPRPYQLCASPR

Salmonella typhimurium [20] = test: Induction of mutagenicity in Salmonella Typhimurium TA 100 by mini-Ames assay; format: toxicity, organism-based; conditions: salmonella enterica subsp. enterica serovar typhimurium; outline: as §4
[21] = AUC in fed Sprague-Dawley rat at 250 mg/kg, po; format: ADME, organism-based; design: dose 250 mg/kg, route oral; conditions: plasma; outline: as §3
[22] = Irreversible inhibition of HCV1b NS5B delta21 polymerase by radiolabeled nucleotide incorporation assay; design: species or system Hepatitis C virus subtype 1b
Cytochrome P450 2C9 [23] = target: T7, Cytochrome P450 2C9 (Homo sapiens, UniProt P11712); test: Inhibition of CYP2C9 in human liver microsomes measured after concurrent incubation; format: ADME; outline: as §1
[24] = Cmax in fed cynomolgus monkey at 30 mg/kg, po; format: ADME, organism-based, Macaca fascicularis; design: dose 30 mg/kg, route oral; conditions: in vivo; outline: as §3
Cytochrome P450 2C9 [25] = target: T7, Cytochrome P450 2C9; test: Inhibition of CYP2C9 in human liver microsomes measured after compound pre-incubation; format: ADME; outline: as §1
[26] = Cmax in fed cynomolgus monkey at 100 mg/kg, po; format: ADME, organism-based, Macaca fascicularis; design: dose 100 mg/kg, route oral; conditions: in vivo; outline: as §3
Cytochrome P450 3A4 [27] = target: T5, Cytochrome P450 3A4; test: Inhibition of CYP3A4 in human liver microsomes measured after concurrent incubation; format: ADME; outline: as §1
Cytochrome P450 1A2 [28] = target: T3, Cytochrome P450 1A2; test: Inhibition of CYP1A2 in human liver microsomes measured after compound pre-incubation; format: ADME; outline: as §1
Cytochrome P450 2D4 [29] = target: T6, Cytochrome P450 2D4; test: Inhibition of rat CYP2D4 measured after concurrent incubation; format: ADME
Cytochrome P450 2D6 [30] = target: T1, Cytochrome P450 2D6; test: Inhibition of CYP2D6 in human liver microsomes measured after compound pre-incubation; format: ADME; outline: as §1
[31] = Cmax in fed Sprague-Dawley rat at 500 mg/kg, po; format: ADME, organism-based; design: dose 500 mg/kg, route oral; conditions: in vivo; outline: as §3
[32] = Cmax in fed cynomolgus monkey at 10 mg/kg, po; format: ADME, organism-based, Macaca fascicularis; design: dose 10 mg/kg, route oral; conditions: in vivo; outline: as §3
Cytochrome P450 2C8 [33] = target: T4, Cytochrome P450 2C8; test: Inhibition of CYP2C8 in human liver microsomes measured after compound pre-incubation; format: ADME; outline: as §1
[34] = Cmax in fed Sprague-Dawley rat at 100 mg/kg, po; format: ADME, organism-based; design: dose 100 mg/kg, route oral; conditions: in vivo; outline: as §3
Cytochrome P450 2C19 [35] = target: T2, Cytochrome P450 2C19; test: Inhibition of […] in human liver microsomes measured after compound pre-incubation; format: ADME
Rattus norvegicus [36] = test: Toxicity in rat at 10 to 500 mg/kg measured up to 2 weeks; format: organism-based; design: dose 10-500 mg/kg; conditions: in vivo, 336 h
hERG (KCNH2) = hERG (KCNH2) (Homo sapiens, UniProt Q12809); test: Inhibition of human ERG at 2 uM by voltage clamp assay
[37] = AUC in fed cynomolgus monkey at 100 mg/kg, po; format: ADME, organism-based, Macaca fascicularis; design: dose 100 mg/kg, route oral; conditions: plasma; outline: as §3
Rattus norvegicus [38] = test: Toxicity in rat assessed as mortality at 250 to 2000 mg/kg measured up to 1 day; format: organism-based; design: dose 250-2000 mg/kg; conditions: in vivo, 24 h; outline: as §5

T2 sequence (P33261 whole entry): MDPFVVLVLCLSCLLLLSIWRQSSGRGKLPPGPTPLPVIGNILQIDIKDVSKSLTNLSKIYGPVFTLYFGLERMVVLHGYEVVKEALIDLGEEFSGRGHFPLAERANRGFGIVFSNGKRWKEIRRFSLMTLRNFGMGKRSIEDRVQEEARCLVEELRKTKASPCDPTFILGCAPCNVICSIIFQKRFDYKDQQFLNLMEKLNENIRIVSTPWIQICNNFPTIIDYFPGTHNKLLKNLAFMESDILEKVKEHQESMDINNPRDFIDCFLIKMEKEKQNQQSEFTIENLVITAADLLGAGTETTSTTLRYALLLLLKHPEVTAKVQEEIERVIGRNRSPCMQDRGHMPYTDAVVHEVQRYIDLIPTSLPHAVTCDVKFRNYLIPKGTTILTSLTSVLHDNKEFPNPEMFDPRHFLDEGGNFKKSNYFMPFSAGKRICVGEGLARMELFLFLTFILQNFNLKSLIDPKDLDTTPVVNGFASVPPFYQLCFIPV
T1 sequence (P10635 whole entry): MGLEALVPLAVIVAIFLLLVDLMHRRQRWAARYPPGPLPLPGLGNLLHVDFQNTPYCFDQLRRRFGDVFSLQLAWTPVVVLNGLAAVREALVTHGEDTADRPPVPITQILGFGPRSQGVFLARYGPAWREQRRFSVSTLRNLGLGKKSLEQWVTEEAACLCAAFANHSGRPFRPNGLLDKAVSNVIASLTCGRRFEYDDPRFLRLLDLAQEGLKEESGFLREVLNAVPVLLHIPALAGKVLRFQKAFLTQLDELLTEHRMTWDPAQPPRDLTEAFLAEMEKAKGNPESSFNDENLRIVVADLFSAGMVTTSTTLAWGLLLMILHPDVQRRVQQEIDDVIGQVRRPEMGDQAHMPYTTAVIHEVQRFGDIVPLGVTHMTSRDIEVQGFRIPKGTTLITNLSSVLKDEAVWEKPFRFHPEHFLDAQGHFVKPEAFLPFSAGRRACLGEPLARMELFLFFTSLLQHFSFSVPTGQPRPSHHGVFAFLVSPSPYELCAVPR
T5 sequence (P08684 whole entry): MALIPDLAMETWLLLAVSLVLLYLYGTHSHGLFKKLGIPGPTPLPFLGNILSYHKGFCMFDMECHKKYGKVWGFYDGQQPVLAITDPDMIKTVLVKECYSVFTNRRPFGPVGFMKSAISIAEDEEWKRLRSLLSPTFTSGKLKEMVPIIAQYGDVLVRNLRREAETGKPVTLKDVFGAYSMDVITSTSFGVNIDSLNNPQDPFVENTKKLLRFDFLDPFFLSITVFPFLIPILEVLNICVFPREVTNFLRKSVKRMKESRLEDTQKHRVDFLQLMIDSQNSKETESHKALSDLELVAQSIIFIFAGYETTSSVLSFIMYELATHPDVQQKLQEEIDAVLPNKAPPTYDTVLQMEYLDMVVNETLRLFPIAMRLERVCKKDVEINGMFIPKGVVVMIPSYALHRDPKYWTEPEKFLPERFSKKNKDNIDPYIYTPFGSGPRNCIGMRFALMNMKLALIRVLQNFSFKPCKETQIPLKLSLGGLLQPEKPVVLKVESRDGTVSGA
T7 sequence (P11712 whole entry): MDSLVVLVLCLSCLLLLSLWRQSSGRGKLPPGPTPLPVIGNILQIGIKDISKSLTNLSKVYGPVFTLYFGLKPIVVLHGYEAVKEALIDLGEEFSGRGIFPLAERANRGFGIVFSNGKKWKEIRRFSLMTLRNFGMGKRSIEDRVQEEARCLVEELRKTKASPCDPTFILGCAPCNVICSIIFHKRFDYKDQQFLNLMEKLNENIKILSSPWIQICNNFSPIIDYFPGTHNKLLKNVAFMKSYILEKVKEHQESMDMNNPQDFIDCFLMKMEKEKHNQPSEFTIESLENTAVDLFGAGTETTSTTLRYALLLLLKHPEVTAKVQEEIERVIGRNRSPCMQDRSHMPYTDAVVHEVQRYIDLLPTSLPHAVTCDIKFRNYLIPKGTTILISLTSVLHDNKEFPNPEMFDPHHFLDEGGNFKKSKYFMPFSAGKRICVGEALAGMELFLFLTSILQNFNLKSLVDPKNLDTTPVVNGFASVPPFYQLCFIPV
Sequence of hERG (KCNH2) (Q12809 whole entry): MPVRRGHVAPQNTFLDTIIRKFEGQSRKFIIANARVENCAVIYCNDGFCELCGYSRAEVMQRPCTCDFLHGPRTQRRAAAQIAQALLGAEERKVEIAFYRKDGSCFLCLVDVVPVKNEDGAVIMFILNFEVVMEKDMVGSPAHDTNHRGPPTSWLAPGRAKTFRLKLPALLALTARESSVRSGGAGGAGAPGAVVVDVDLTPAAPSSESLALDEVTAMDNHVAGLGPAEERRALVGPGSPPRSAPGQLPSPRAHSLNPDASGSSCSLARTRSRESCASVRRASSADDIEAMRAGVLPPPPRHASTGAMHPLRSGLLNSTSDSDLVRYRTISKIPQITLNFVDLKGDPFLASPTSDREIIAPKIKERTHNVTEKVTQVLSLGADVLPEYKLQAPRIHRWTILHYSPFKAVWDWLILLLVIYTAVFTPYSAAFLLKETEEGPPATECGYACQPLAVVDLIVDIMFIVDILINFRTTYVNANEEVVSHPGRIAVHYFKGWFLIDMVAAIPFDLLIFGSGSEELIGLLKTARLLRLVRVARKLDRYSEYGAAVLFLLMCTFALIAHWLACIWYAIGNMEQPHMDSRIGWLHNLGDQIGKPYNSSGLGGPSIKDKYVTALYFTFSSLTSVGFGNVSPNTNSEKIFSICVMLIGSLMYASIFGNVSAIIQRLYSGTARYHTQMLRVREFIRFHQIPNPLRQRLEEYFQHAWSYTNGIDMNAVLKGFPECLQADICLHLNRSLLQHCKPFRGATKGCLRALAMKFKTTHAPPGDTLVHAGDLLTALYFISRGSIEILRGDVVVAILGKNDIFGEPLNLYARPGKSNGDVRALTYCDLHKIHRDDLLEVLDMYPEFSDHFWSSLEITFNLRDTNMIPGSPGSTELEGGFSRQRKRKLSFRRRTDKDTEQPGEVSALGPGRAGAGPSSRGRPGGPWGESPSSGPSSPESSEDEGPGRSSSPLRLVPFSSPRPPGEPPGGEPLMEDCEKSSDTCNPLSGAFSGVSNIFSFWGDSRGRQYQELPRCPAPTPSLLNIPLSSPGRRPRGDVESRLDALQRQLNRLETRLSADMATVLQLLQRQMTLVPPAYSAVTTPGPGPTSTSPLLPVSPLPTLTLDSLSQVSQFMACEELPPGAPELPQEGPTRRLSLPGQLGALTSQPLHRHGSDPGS

What does the source list for `Cc1cc2c(-c3ccc[nH]c3=O)c(C(=O)O)n(Cc3cc4ccccc4nc3Cl)c2cc1F`?
IC50 (Cytochrome P450 2D6 [1]): > 50 µM; Stability (Cynomolgus monkey [2]): Stable; IC50 (Cytochrome P450 2C19 [3]): > 50 µM; IC50 (Cytochrome P450 1A2 [4]): > 50 µM; Stability (Cynomolgus monkey [5]): Stable; AUC [6]: 9 µM·h; IC50 (Cytochrome P450 2C8 [7]): 21 µM; EC50 (Hepatitis C virus): 0.003 µM; AUC [8]: 176 µM·h; Activity (Salmonella typhimurium [9]): Non-toxic; Cmax [10]: 21 µM; dose excreted [11]: 81%; Cmax [12]: 66 µM; Activity (Rattus norvegicus [13]): Toxic; IC50 (Cytochrome P450 3A4 [14]): > 50 µM; AUC [15]: 1040 µM·h; Activity (Salmonella typhimurium [16]): Non-toxic; AUC [17]: 15 µM·h; AUC [18]: 375 µM·h; IC50 (Cytochrome P450 2D4 [19]): > 50 µM; Activity (Salmonella typhimurium [20]): Non-toxic; AUC [21]: 1090 µM·h; IC50 [22]: 0.013 µM; IC50 (Cytochrome P450 2C9 [23]): > 50 µM; Cmax [24]: 1.3 µM; IC50 (Cytochrome P450 2C9 [25]): > 50 µM; Cmax [26]: 2 µM; IC50 (Cytochrome P450 3A4 [27]): > 50 µM; IC50 (Cytochrome P450 1A2 [28]): > 50 µM; IC50 (Cytochrome P450 2D4 [29]): > 50 µM; IC50 (Cytochrome P450 2D6 [30]): > 50 µM; Cmax [31]: 65 µM; Cmax [32]: 0.9 µM; IC50 (Cytochrome P450 2C8 [33]): 30 µM; Cmax [34]: 32 µM; IC50 (Cytochrome P450 2C19 [35]): > 50 µM; Activity (Rattus norvegicus [36]): Non-toxic; inhibition at 2 µM (hERG (KCNH2)): 6%; AUC [37]: 17 µM·h; Activity (Rattus norvegicus [38]): Non-toxic

From ChEMBL document CHEMBL3091412, “Discovery of an irreversible HCV NS5B polymerase inhibitor” (Bioorg Med Chem Lett, 2013)
